Assay results reported in ChEMBL document CHEMBL3739385, “Stelleralides D-J and Anti-HIV Daphnane Diterpenes from Stellera chamaejasme” (J Nat Prod, 2015).

Experiments:
[1] = test system: Human immunodeficiency virus 1; assay: Antiviral activity against HIV-1 NL4-3 infected in MT4 cells assessed as viral replication measured on day 4 post infection by ELISA; type: functional, organism-based; settings: Human immunodeficiency virus 1, NL4-3, MT4, 96 h
Procedure, shortened: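 HIV-1 NL4-3 at MOI 0.001 infects MT4 cells in the presence of graded compound concentrations. Fresh medium with compound is added 48 h after infection to keep the cells growing. On day 4 post-infection, replication is read by p24 ELISA.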

[2] = test system: MT4; assay: Cytotoxicity against human MT4 cells by cellTiterGlo assay; type: cell-based
Procedure, shortened: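 MT4 cells are cultured in parallel with the antiviral assay and treated with compounds. Viability is read with CellTiter-Glo luminescent reagent, which quantifies ATP in metabolically active cells. CC50, the concentration reducing viable cells by 50%, is calculated from the dose-response curve.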

[3] = Selectivity index, ratio of CC50 for human MT4 cells to EC50 for HIV-1 NL4-3 infected in MT4 cells; type: toxicity, cell-based; settings: read-out: Ratio CC50/EC50

SMILES	EC50 [1]	CC50 [2]	selectivity ratio [3]
C=C(C)[C@]12C[C@@H](COC(=O)c3ccccc3)[C@]34OC5(CCCCCCC[C@H](C)[C@@H]6[C@@H]3[C@]3(O[C@]6(C)OC3=O)[C@H](O)[C@@]3(COC(=O)CCCCCCC/C=C\C/C=C\CCCCC)O[C@H]3[C@H]4[C@H]1O5)O2	6710 nM	≥ 10.8 µM	≥ 1
C=C(C)[C@]12C[C@@H](C)[C@]34O[C@]5(CCCCCCC[C@H](C)[C@@H]6[C@@H]3[C@]3(O[C@]6(C)OC3=O)[C@H](O)[C@@]3(CO)O[C@H]3[C@H]4[C@H]1O5)O2	1120 nM	≥ 18.3 µM	≥ 16
C=C(C)[C@@]1(O)[C@H](OC(=O)/C=C/C=C/CCCCCCCCC)[C@@H]2[C@@H]3O[C@]3(CO)[C@@H](O)[C@]3(O)C(=O)C(C)=C[C@H]3[C@@]2(O)[C@H](C)[C@H]1OC(C)=O	44 nM	≥ 15.2 µM	≥ 345
C=C(C)[C@]12C[C@@H](COC(=O)c3ccccc3)[C@@]34OC5(O[C@@H]1[C@@H]3[C@@H]1O[C@]1(CO)[C@@H](O)[C@@]1(O)[C@H]4[C@H]([C@H](C)[C@@H]1OC(=O)c1ccccc1)[C@H](C)C[C@@H](OC(=O)c1ccccc1)CCCC[C@H]5O)O2	0.73 nM	≥ 11.2 µM	≥ 15300
C=C(C)[C@]12C[C@@H](COC(=O)c3ccccc3)[C@@]34OC5(CCCCCCC[C@@H](C)[C@H]6[C@H](C)C(=O)[C@@](O)([C@H](O)[C@@]7(CO)O[C@H]7[C@H]3[C@H]1O5)[C@@H]64)O2	48 nM	≥ 15.3 µM	≥ 318
C=C(C)[C@]12C[C@@H](COC(=O)c3ccccc3)[C@]34OC5(CCCCCCC[C@H](C)[C@@H]6[C@@H]3[C@]3(O[C@]6(C)OC3=O)[C@H](O)[C@@]3(COC(=O)CCCCCCCCCCCCCCC)O[C@H]3[C@H]4[C@H]1O5)O2	590 nM	≥ 11.1 µM	≥ 18
C=C(C)[C@]12C[C@@H](C)[C@@]34O[C@](CCCCCCCCC)(O[C@@H]1[C@@H]3[C@@H]1O[C@]1(CO)[C@@H](O)[C@]1(O)C(=O)C(C)=C[C@H]14)O2 [SIMPLEXIN]	47 nM	≥ 18.8 µM	≥ 400
C=C(C)[C@@]12O[C@@]3(/C=C/C=C/CCCCCCCCC)O[C@@H]1[C@@H]1[C@@H]4O[C@]4(CO)[C@@H](O)[C@]4(O)C(=O)C(C)=C[C@H]4[C@@]1(O3)[C@H](C)[C@H]2OC(C)=O	12 nM	≥ 15.6 µM	≥ 1300
C=C(C)[C@]1(O)C[C@@H](C)[C@@]2(O)[C@H]([C@H]1OC(=O)/C=C/C=C/CCCCCCCCC)[C@@H]1O[C@]1(CO)[C@@H](O)[C@]1(O)C(=O)C(C)=C[C@H]12	59 nM	≥ 16.6 µM	≥ 281
C=C(C)[C@]1(O)C[C@@H](C)[C@@]2(O)[C@H]([C@H]1OC(=O)/C=C/C=C/CCCCCCCCC)[C@H](O)[C@@](O)(CO)[C@@H](O)[C@]1(O)C(=O)C(C)=C[C@H]12	44 nM	≥ 4.4 µM	≥ 100
C=C(C)[C@@]12OC3(/C=C/C=C/CCCCCCCCCC)O[C@@H]1[C@@H]1[C@@H]4O[C@]4(CO)[C@@H](O)[C@]4(O)C(=O)C(C)=C[C@H]4[C@@]1(O3)[C@H](C)[C@H]2OC(C)=O	39 nM	≥ 15.3 µM	≥ 392
Cc1cn([C@H]2C[C@H](N=[N+]=[N-])[C@@H](CO)O2)c(=O)[nH]c1=O [ZIDOVUDINE]		≥ 3.74 µM	
C=C(C)[C@]12C[C@@H](COC(=O)c3ccccc3)[C@@]34OC5(O[C@@H]1[C@@H]3[C@@H]1O[C@]1(COC(=O)c1ccccc1)[C@@H](O)[C@@]1(O)[C@H]4[C@H]([C@H](C)[C@@H]1O)[C@H](C)CCCCCC[C@H]5O)O2	0.98 nM	≥ 12.9 µM	≥ 13200
C=C(C)[C@]12C[C@@H](COC(=O)c3ccccc3)[C@]34OC5(CCCCCCC[C@H](C)[C@@H]6[C@@H]3[C@]3(O[C@]6(C)OC3=O)[C@H](O)[C@@]3(CO)O[C@H]3[C@H]4[C@H]1O5)O2	330 nM	≥ 13.8 µM	≥ 41
C=C(C)[C@]12C[C@@H](COC(=O)c3ccccc3)[C@@]34OC5(O[C@@H]1[C@@H]3[C@@H]1O[C@]1(CO)[C@@H](O)[C@@]1(O)[C@H]4[C@H]([C@H](C)[C@@H]1OC(=O)c1ccccc1)[C@H](C)CCCCCC[C@H]5O)O2	0.06 nM	≥ 1.29 µM	≥ 21500
C=C(C)[C@]12C[C@@H](COC(C)=O)[C@@]34OC5(O[C@@H]1[C@@H]3[C@@H]1O[C@]1(CO)[C@@H](O)[C@@]1(O)[C@H]4[C@H]([C@H](C)[C@@H]1OC(=O)c1ccccc1)[C@H](C)C[C@@H](OC(=O)c1ccccc1)CCCC[C@H]5O)O2	0.93 nM	≥ 12 µM	≥ 12900
C=C(C)[C@]12C[C@@H](C)[C@@]34OC5(CCCCCCC[C@@H](C)[C@H]6[C@H](C)[C@H](OC(=O)c7ccccc7)[C@@](O)([C@H](O)[C@@]7(CO)O[C@H]7[C@H]3[C@H]1O5)[C@@H]64)O2	1.1 nM	≥ 15.7 µM	≥ 14300
C=C(C)[C@]12C[C@@H](C)[C@@]34O[C@](/C=C/C=C/CCCCCCCCC)(O[C@@H]1[C@@H]3[C@@H]1O[C@]1(CO)[C@@H](O)[C@]1(O)C(=O)C(C)=C[C@H]14)O2	2.6 nM	≥ 14 µM	≥ 5380
C=C(C)[C@]12C[C@@H](C)[C@@]34OC(/C=C/C=C/CCCCCCCCCC)(O[C@@H]1[C@@H]3[C@@H]1O[C@]1(CO)[C@@H](O)[C@]1(O)C(=O)C(C)=C[C@H]14)O2	13 nM	≥ 16.7 µM	≥ 1280
C=C(C)[C@@]12OC3(/C=C/C=C/CCCCCCCCCC)O[C@@H]1[C@@H]1[C@@H]4O[C@]4(CO)[C@@H](O)[C@]4(O)C(=O)C(C)=C[C@H]4[C@@]1(O3)[C@H](C)[C@H]2O	120 nM	≥ 16.3 µM	≥ 135
